# Jurkat NFkB inh: lowers PMA/ionomycin-induced NF-kB signal in Jurkat cells. PMA/ionomycin-induced NF-kB luciferase reporter, luminescence. actives 0.53% (n = 330,000). AID 435003. inhibition, % at 4 µM; in the data active means inhibition above about 50%
# 697 NFkB inh: inhibitors of the PMA/ionomycin-induced NF-kB reporter in 697 B cells | actives 0.33% (n = 330,000) | 697 B-cell NF-kB luciferase reporter, 16 h | inhibition, % at 4 µM; in the data active means inhibition above about 35%
# UPR CHOP act: activators of apoptotic arm of unfolded protein response (CHOP). AID 449763. CHO-CHOP luciferase reporter, UPR activation, luminescence; percent of tunicamycin response over DMSO baseline. actives 0.34% (n = 330,000). activation, % at 10 µM;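 active means at 10 µM dose, activation of 40% or more, normalized to positive control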
#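 Assay system: CHO cells with stable CHOP pathway luciferase reporter; Buffer or medium: F12 plus 10% serum; Times: 16-18 h cell attachment, then 6 h compound exposure, 37 °C; Signal: luciferase luminescence; Read-out basis: percent activation relative to tunicamycin control; Control set: tunicamycin high control, DMSO low control.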
# XBP1 UPR activ: activators of adaptive arm of unfolded protein response (XBP1); actives 0.33% (n = 330,000); AID 463104; CHO-XBP1 luciferase reporter, IRE1-XBP1 UPR activation, luminescence; percent of tunicamycin response, DMSO as zero; activation, % at 20 µM;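 active means versus positive control, 20 µM dose yields 30% or more activation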
#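 incubation = overnight seeding at 37 °C, 6 h compound treatment at 37 °C | assay system = CHO-XBP1 cells stably carrying IRE1-XBP1-driven luciferase reporter | input = 1000 cells per well | detection = luciferase luminescence | dosing = single point, 20 µM final compound, 1% DMSO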
# CHOP inhibitor: CHOP inhibition in unfolded protein response | actives 3.8% (n = 220,000) | CHO-K1 CHOP-promoter luciferase, tunicamycin-induced, 15-18 h | inhibition, % at 10 µM;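 active means compounds that reduced the stress-induced luciferase reporter signal by more than about 70% of percent inhibition, limit read from the data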
# Jurkat NFkB conf: lowers PMA/ionomycin-induced NF-kB signal in Jurkat cells; shares compounds with Jurkat NFkB inh; Jurkat NF-kB luciferase, 16 h; inhibition, % at 4 µM; actives 27% (n = 2,700); AID 435020;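 active means inhibition reaching about 45% at 4 µM in either replicate, limit read from the data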
# Hits are given with their value; n = inactive; x = no result given. This excerpt belongs to a sample that is enriched for hits.
SMILES,Jurkat NFkB inh,697 NFkB inh,UPR CHOP act,XBP1 UPR activ,CHOP inhibitor,Jurkat NFkB conf
COc1cccc(N2CN(CCc3ccccc3)CNC2=S)c1,n,n,n,n,n,x
Cc1nn(-c2nc3ccccc3s2)c(N)c1-c1ccccc1,n,n,n,n,n,n
O=C(COc1ccc(Cl)cc1Cl)N/N=C/c1ccc[nH]1,n,n,n,n,x,x
CN(C)CCNC(=O)c1cc2c(s1)-c1ccccc1OC2,n,n,n,n,n,x
COC(=O)[C@@H](Cc1ccccc1)NC(=O)NCCc1ccc(OC)c(OC)c1,n,n,n,n,x,x
O=C(Nc1ccc(S(=O)(=O)N2CCCCC2)cc1)c1ccncc1,n,n,n,n,n,x
Cc1ccc(C)c(NS(=O)(=O)c2ccc(-c3cnc(C4CC4)o3)cc2)c1,61,n,n,n,x,60
COC(=O)c1ccccc1NC(=O)CSc1nc(-c2ccco2)cc(C(F)(F)F)n1,56,n,n,n,x,n
CC(=C/c1ccccc1)/C=N/NC(=O)c1cccs1,n,n,n,n,n,n
COc1ccc(-c2cc3ccc(OCC(C)=O)cc3oc2=O)cc1,n,n,n,n,x,n
Cc1ccc2nc(N3C(=O)C(O)=C(C(=O)c4cc5ccccc5o4)C3c3cccs3)sc2c1 (centres undefined),n,n,n,n,n,x
COc1ccc(C(=S)N2CCN(c3cccc(Cl)c3)CC2)c(OC)c1,63,n,n,n,n,n
c1csc(-c2nnc(-c3ccc(N4CCOCC4)cc3)o2)c1,n,n,n,n,n,n
Cc1nc2sc(C(c3ccco3)N3CCN(c4ccccc4F)CC3)c(O)n2n1 (centres undefined),n,n,n,n,n,x
COc1ccc(/C=N/Nc2ncccc2[N+](=O)[O-])c(OC)c1,n,n,n,n,n,n
Cc1cccc(C(=O)NNC(=O)c2ccc(-c3ccccc3)cc2)c1,n,n,n,n,n,x
CC1(C)N=C(N)N=C(N)N1c1ccc(Oc2ccc(Cl)cc2)c(Cl)c1,82,n,n,n,x,66
O=C(N=Nc1c(O)[nH]c2ccc(Br)cc12)c1ccccc1-n1cccc1,71,n,n,n,n,n
Cc1cc(C(=O)OCC(=O)Nc2c(Cl)cccc2Cl)c(C)o1,n,n,n,n,x,x
Cc1nc(-c2ccc(O)c(O)c2)cs1,n,n,n,n,n,x
COc1ccc(-c2csc(NC(=O)C3CCN(c4ncnc5sc(C)c(C)c45)CC3)n2)cc1OC,53,n,n,n,x,n
CC1Sc2ccc(C(=O)NCc3ccccn3)cc2NC1=O (centres undefined),n,n,n,n,x,x
COc1cccc(/C=N/NC(=O)CSc2nnc(C)n2-c2ccccc2)c1O,n,n,n,n,n,x
O=C(O)CN(c1ccccc1[N+](=O)[O-])S(=O)(=O)c1ccccc1,n,n,n,n,n,x
O=C(c1cccc(N2CCCC2=O)c1)N1CCN(c2cccc(Cl)c2)CC1,53,n,n,n,x,n
SMILES,Jurkat NFkB inh,697 NFkB inh,UPR CHOP act,XBP1 UPR activ,CHOP inhibitor,Jurkat NFkB conf
O=C(NNC(=S)NC1CCCCC1)c1ccccc1Br,n,n,n,n,x,x
CCOC(=O)c1c(C)n(-c2ccc(F)cc2)c2ccc(O)cc12,n,n,n,n,x,x
CCCCCn1c2c(c(=N)c3ccccc31)CCC2,74,n,n,n,n,47
Cc1cccc(NS(=O)(=O)c2ccc(-c3cnc(C4CC4)o3)cc2)c1C,60,n,n,n,x,66
CCn1c(SCc2c(Cl)cccc2Cl)nc2nc3c(cc2c1=O)CCCC3,55,n,n,n,x,n
O=C(NC12CC3CC(CC(C3)C1)C2)c1ccc(-c2ccccc2Cl)o1,n,n,n,n,n,n
COC(=O)c1ccc2nc(C)cc(Nc3ccccc3C)c2c1,n,n,n,n,n,x
Cc1sc2nc(CSc3ccc([N+](=O)[O-])cc3)[nH]c(=O)c2c1C,n,n,n,n,n,x
COc1ccc(-n2ncc3c(NC(C)C)ncnc32)cc1,n,n,n,n,n,n
CCOC(=O)CC1COCCN1C(=O)c1ccc2oc(Cc3ccccc3)nc2c1 (centres undefined),n,n,n,n,x,x
Cc1ccc(S(=O)(=O)NCc2ccncc2)c(C)c1C,62,n,n,n,n,68
Cc1ccc(NCCC(=O)c2cccs2)cc1C,n,n,n,n,n,n
CCCc1nc(C)cc(N2CCN(c3ccccc3)CC2)n1,n,n,n,n,x,x
COc1cccc(N2CCN(C(=O)c3[nH]c(C)c(C(C)=O)c3C)CC2)c1,55,n,n,n,x,n
CC(C)(C)c1ccc(C(=O)Nc2ccccc2Cl)cc1,n,n,n,n,n,n
O=C(CNC(=O)c1ccco1)N=Nc1c(O)n(CCc2ccccc2)c2ccccc12,67,n,n,n,n,51
O=C1/C(=C\c2cccs2)Sc2ccc3ccccc3c21,n,n,n,n,n,n
COCC(C)Nc1ncnc2c1cnn2-c1ccc(Cl)cc1 (centres undefined),n,n,n,n,n,n
CC(=O)c1ccc(Nc2cc(C)nc3c(C)cccc23)cc1,56,n,n,n,n,n
Cn1c(N)c(C(=O)Nc2ccc3ccccc3c2)sc1=S,n,n,n,n,n,n
COc1cc(OC)cc(-c2nc3cc(C)ccc3o2)c1,n,n,n,n,n,n
Cc1nn(C(=O)c2ccco2)c(C)c1Sc1ccc(Br)cc1,n,n,n,n,n,x
CCCCN1/C(=C/c2ccc3ccccc3[n+]2CC)Sc2ccccc21,87,n,n,n,84,67
COC(=O)c1c(-c2cccnc2)csc1NC(=O)c1cc(C)on1,n,n,n,n,n,n
COc1ccc(CCNc2nnc(Sc3nnnn3-c3ccccc3)s2)cc1OC,77,n,n,n,x,55
SMILES,Jurkat NFkB inh,697 NFkB inh,UPR CHOP act,XBP1 UPR activ,CHOP inhibitor,Jurkat NFkB conf
Cc1cc(C)c2ccc(N)nc2c1O,52,n,n,n,x,n
O=C(CCNS(=O)(=O)c1ccccc1)OCC(=O)c1ccc[nH]1,n,n,n,n,x,x
O=C(NC1CCCCC1)c1ccc(-c2ccccc2[N+](=O)[O-])o1,n,n,n,n,x,n
CCCN(CC(=O)Nc1ccccc1C)C(=O)Cc1cccs1,n,n,n,n,x,x
COc1cccc(N2CCN(C(=O)c3ccc(CS(=O)c4ccccc4C)o3)CC2)c1 (centres undefined),56,n,n,n,x,36
COCCOC(=O)c1c(C)n(C)c2ccc(OC(=O)c3ccccc3F)cc12,n,n,n,n,x,x
CC1CCCCC1NC(=O)C(C)N1C(=O)c2ccccc2C1=O (centres undefined),n,n,n,n,x,x
CCOc1cccc(CN2CCCC(N3CCN(c4cccc(Cl)c4)CC3)C2)c1O (centres undefined),n,n,n,n,x,x
CCN1/C(=C/c2ccc3ccccc3[n+]2CC)C=Cc2ccccc21,97,n,n,n,x,71

# Compound activity deposited in PubChem by several laboratories.
